The results in this text go back to ChEMBL document CHEMBL4219132, “Sulfamic acid promoted one-pot synthesis of phenanthrene fused-dihydrodibenzo-quinolinones: Anticancer activity, tubulin polymerization inhibition and apoptosis inducing studies” (Bioorg Med Chem, 2018).

The test system of one test is HCT-116. The experiment in a line: Cytotoxicity against human HCT116 cells assessed as cell growth inhibition after 48 hrs by MTT assay. The test is classed as functional, cell-based. The following applies: HCT-116, 48 h. Put shortly: (§1)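 MTT assay. Cells were seeded at 1×10^4 per well in their medium with 10% FBS and allowed 24 h at 37 °C. Compound diluted in medium was added alongside a vehicle control and left for 48 h. MTT (0.5 mg/mL) was then added for 4 h, formazan dissolved in DMSO, and absorbance read at 570 nm. IC50 is the concentration inhibiting 50% of cells.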
On the technique in general: Formazan colour is commonly taken as a measure of viable cells.
Broadly, the IC50 is the midpoint of a concentration-inhibition curve. Take `COc1ccc(C2CC(=O)Nc3c2c2cc(OC)c(OC)cc2c2cc(OC)c(OC)cc32)cc1` (stereo not drawn): the IC50 was > 20 µM.
Regarding `COc1cc2c3c(c4cc(OC)c(OC)cc4c2cc1OC)C(c1ccc(O)c(O)c1)CC(=O)N3` (stereo not drawn), the IC50 is 12.6 µM.
Same read-out and setting: the figure for `COc1ccc(C2CC(=O)Nc3c2c2cc(OC)c(OC)cc2c2cc(OC)c(OC)cc32)cc1OC` (stereo not drawn) is 8.12 µM; for `COc1cc2c3c(c4cc(OC)c(OC)cc4c2cc1OC)C(c1cccc2ccccc12)CC(=O)N3` (stereo not drawn) it is 17.2 µM.
Still for that read-out and setting: the figure for `COc1cc2c3c(c4cc(OC)c(OC)cc4c2cc1OC)C(c1ccccc1)CC(=O)N3` (stereo not drawn) is > 20 µM.
On the same count and under the same terms, under `COc1cccc(C2CC(=O)Nc3c2c2cc(OC)c(OC)cc2c2cc(OC)c(OC)cc32)c1` (stereo not drawn) stands > 20 µM; under `COc1cc2c3c(c4cc(OC)c(OC)cc4c2cc1OC)C(c1ccc(Br)cc1)CC(=O)N3` (stereo not drawn), 16.5 µM.
As for `COc1cc2c3c(c4cc(OC)c(OC)cc4c2cc1OC)C(c1ccc(Cl)cc1)CC(=O)N3` (stereo not drawn), the IC50 worked out at 14.2 µM.
Still for that read-out and setting: the figure for `COc1cc2c3c(c4cc(OC)c(OC)cc4c2cc1OC)C(c1ccc(C(C)C)cc1)CC(=O)N3` (stereo not drawn) is > 20 µM.

In another test the test system is A549. The experiment in a line: Cytotoxicity against human A549 cells assessed as cell growth inhibition after 48 hrs by MTT assay. The following applies: A549, 48 h. The format is functional, cell-based. Put shortly:
as §1
Take `COc1ccc(C2CC(=O)Nc3c2c2cc(OC)c(OC)cc2c2cc(OC)c(OC)cc32)cc1` (stereo not drawn): the IC50 was 8.94 µM.
The same measure, in the same setting: under `COc1cc2c3c(c4cc(OC)c(OC)cc4c2cc1OC)C(c1ccc(O)c(O)c1)CC(=O)N3` (stereo not drawn) stands 11.6 µM; under `COc1ccc(C2CC(=O)Nc3c2c2cc(OC)c(OC)cc2c2cc(OC)c(OC)cc32)cc1OC` (stereo not drawn), 4.09 µM; under `COc1cc2c3c(c4cc(OC)c(OC)cc4c2cc1OC)C(c1cccc2ccccc12)CC(=O)N3` (stereo not drawn), 14.7 µM.
Same read-out and setting: under `COc1cc2c3c(c4cc(OC)c(OC)cc4c2cc1OC)C(c1ccccc1)CC(=O)N3` (stereo not drawn) stands > 20 µM; under `COc1cccc(C2CC(=O)Nc3c2c2cc(OC)c(OC)cc2c2cc(OC)c(OC)cc32)c1` (stereo not drawn), > 20 µM.
Still for that read-out and setting: the figure for `COc1cc2c3c(c4cc(OC)c(OC)cc4c2cc1OC)C(c1ccc(Br)cc1)CC(=O)N3` (stereo not drawn) is 7.16 µM; for `COc1cc2c3c(c4cc(OC)c(OC)cc4c2cc1OC)C(c1ccc(Cl)cc1)CC(=O)N3` (stereo not drawn) it is 6.49 µM.
For `COc1cc2c3c(c4cc(OC)c(OC)cc4c2cc1OC)C(c1ccc(C(C)C)cc1)CC(=O)N3` (stereo not drawn), the IC50 turned out to be 8.84 µM.

The next test deals with DU-145. The experiment in a line: Cytotoxicity against human DU145 cells assessed as cell growth inhibition after 48 hrs by MTT assay. The test is classed as functional, cell-based. The following applies: DU-145, 48 h. Put shortly: as §1
Take `COc1ccc(C2CC(=O)Nc3c2c2cc(OC)c(OC)cc2c2cc(OC)c(OC)cc32)cc1` (stereo not drawn): the IC50 worked out at 17 µM.
On the same count and under the same terms, under `COc1cc2c3c(c4cc(OC)c(OC)cc4c2cc1OC)C(c1ccc(O)c(O)c1)CC(=O)N3` (stereo not drawn) stands > 20 µM; under `COc1ccc(C2CC(=O)Nc3c2c2cc(OC)c(OC)cc2c2cc(OC)c(OC)cc32)cc1OC` (stereo not drawn), 13.1 µM.
Still for that read-out and setting: the figure for `COc1cc2c3c(c4cc(OC)c(OC)cc4c2cc1OC)C(c1cccc2ccccc12)CC(=O)N3` (stereo not drawn) is 16.1 µM; for `COc1cc2c3c(c4cc(OC)c(OC)cc4c2cc1OC)C(c1ccccc1)CC(=O)N3` (stereo not drawn) it is 18.8 µM.
Still for that read-out and setting: under `COc1cccc(C2CC(=O)Nc3c2c2cc(OC)c(OC)cc2c2cc(OC)c(OC)cc32)c1` (stereo not drawn) stands 18.9 µM; under `COc1cc2c3c(c4cc(OC)c(OC)cc4c2cc1OC)C(c1ccc(Br)cc1)CC(=O)N3` (stereo not drawn), > 20 µM; under `COc1cc2c3c(c4cc(OC)c(OC)cc4c2cc1OC)C(c1ccc(Cl)cc1)CC(=O)N3` (stereo not drawn), 19 µM.
Turning to `COc1cc2c3c(c4cc(OC)c(OC)cc4c2cc1OC)C(c1ccc(C(C)C)cc1)CC(=O)N3` (stereo not drawn), the IC50 is 18.2 µM.

Another test has as its system PC-3. The test is described as follows: Cytotoxicity against human PC3 cells assessed as cell growth inhibition after 48 hrs by MTT assay. The following applies: PC-3, 48 h. The format is functional, cell-based. The essentials: as §1
For the compound `COc1ccc(C2CC(=O)Nc3c2c2cc(OC)c(OC)cc2c2cc(OC)c(OC)cc32)cc1` (stereo not drawn), the IC50 was found to be 19.1 µM.
In the case of `COc1cc2c3c(c4cc(OC)c(OC)cc4c2cc1OC)C(c1ccc(O)c(O)c1)CC(=O)N3` (stereo not drawn), the 50% inhibitory concentration (IC50) worked out at 19.8 µM.
Still for that read-out and setting: under `COc1ccc(C2CC(=O)Nc3c2c2cc(OC)c(OC)cc2c2cc(OC)c(OC)cc32)cc1OC` (stereo not drawn) stands > 20 µM.
The same measure, in the same setting: under `COc1cc2c3c(c4cc(OC)c(OC)cc4c2cc1OC)C(c1ccccc1)CC(=O)N3` (stereo not drawn) stands > 20 µM; under `COc1cccc(C2CC(=O)Nc3c2c2cc(OC)c(OC)cc2c2cc(OC)c(OC)cc32)c1` (stereo not drawn), > 20 µM.
The same measure, in the same setting: under `COc1cc2c3c(c4cc(OC)c(OC)cc4c2cc1OC)C(c1ccc(Br)cc1)CC(=O)N3` (stereo not drawn) stands > 20 µM.
Take `COc1cc2c3c(c4cc(OC)c(OC)cc4c2cc1OC)C(c1ccc(Cl)cc1)CC(=O)N3` (stereo not drawn): the IC50 was > 20 µM.
Same read-out and setting: the figure for `COc1cc2c3c(c4cc(OC)c(OC)cc4c2cc1OC)C(c1ccc(C(C)C)cc1)CC(=O)N3` (stereo not drawn) is > 20 µM.

The test system of the next test is HT-29. The experiment in a line: Cytotoxicity against human HT-29 cells assessed as cell growth inhibition after 48 hrs by MTT assay. The following applies: HT-29, 48 h. The test is classed as functional, cell-based. The essentials:
as §1
As to `COc1ccc(C2CC(=O)Nc3c2c2cc(OC)c(OC)cc2c2cc(OC)c(OC)cc32)cc1` (stereo not drawn), the IC50 came to 16.7 µM.
Still for that read-out and setting: under `COc1cc2c3c(c4cc(OC)c(OC)cc4c2cc1OC)C(c1ccc(O)c(O)c1)CC(=O)N3` (stereo not drawn) stands 10.3 µM; under `COc1ccc(C2CC(=O)Nc3c2c2cc(OC)c(OC)cc2c2cc(OC)c(OC)cc32)cc1OC` (stereo not drawn), 12.2 µM.
Consider `COc1cc2c3c(c4cc(OC)c(OC)cc4c2cc1OC)C(c1cccc2ccccc12)CC(=O)N3` (stereo not drawn), for which the half-maximal inhibitory concentration (IC50) turned out to be 18.4 µM.
The same measure, in the same setting: the figure for `COc1cc2c3c(c4cc(OC)c(OC)cc4c2cc1OC)C(c1ccccc1)CC(=O)N3` (stereo not drawn) is > 20 µM.
On the same count and under the same terms, under `COc1cccc(C2CC(=O)Nc3c2c2cc(OC)c(OC)cc2c2cc(OC)c(OC)cc32)c1` (stereo not drawn) stands > 20 µM; under `COc1cc2c3c(c4cc(OC)c(OC)cc4c2cc1OC)C(c1ccc(Br)cc1)CC(=O)N3` (stereo not drawn), 15.5 µM.
On the same count and under the same terms, under `COc1cc2c3c(c4cc(OC)c(OC)cc4c2cc1OC)C(c1ccc(Cl)cc1)CC(=O)N3` (stereo not drawn) stands 13.8 µM.
In the case of `COc1cc2c3c(c4cc(OC)c(OC)cc4c2cc1OC)C(c1ccc(C(C)C)cc1)CC(=O)N3` (stereo not drawn), the IC50 amounted to 16 µM.

The next test concerns MCF7. The test is described as follows: Cytotoxicity against human MCF7 cells assessed as cell growth inhibition after 48 hrs by MTT assay. The format is functional, cell-based. The following applies: MCF7, 48 h. Put shortly: as §1
Take `COc1ccc(C2CC(=O)Nc3c2c2cc(OC)c(OC)cc2c2cc(OC)c(OC)cc32)cc1` (stereo not drawn): the IC50 is > 20 µM.
For `COc1cc2c3c(c4cc(OC)c(OC)cc4c2cc1OC)C(c1ccc(O)c(O)c1)CC(=O)N3` (stereo not drawn), the IC50 was > 20 µM.
Same read-out and setting: under `COc1ccc(C2CC(=O)Nc3c2c2cc(OC)c(OC)cc2c2cc(OC)c(OC)cc32)cc1OC` (stereo not drawn) stands > 20 µM; under `COc1cc2c3c(c4cc(OC)c(OC)cc4c2cc1OC)C(c1cccc2ccccc12)CC(=O)N3` (stereo not drawn), > 20 µM; under `COc1cc2c3c(c4cc(OC)c(OC)cc4c2cc1OC)C(c1ccccc1)CC(=O)N3` (stereo not drawn), > 20 µM.
Still for that read-out and setting: the figure for `COc1cccc(C2CC(=O)Nc3c2c2cc(OC)c(OC)cc2c2cc(OC)c(OC)cc32)c1` (stereo not drawn) is > 20 µM; for `COc1cc2c3c(c4cc(OC)c(OC)cc4c2cc1OC)C(c1ccc(Br)cc1)CC(=O)N3` (stereo not drawn) it is > 20 µM; for `COc1cc2c3c(c4cc(OC)c(OC)cc4c2cc1OC)C(c1ccc(Cl)cc1)CC(=O)N3` (stereo not drawn) it is > 20 µM.
Still for that read-out and setting: the figure for `COc1cc2c3c(c4cc(OC)c(OC)cc4c2cc1OC)C(c1ccc(C(C)C)cc1)CC(=O)N3` (stereo not drawn) is > 20 µM.
